Here are results for two compounds from PMC11451940 (RSC Medicinal Chemistry, 2024).

Values after ≈ are worked out from the molar mass of the structure shown. Values joined by “and” are separate entries in the source; they are usually repeats but may differ in a detail not shown here. Identical values can stand only once. Like-named read-outs stand apart in the source and are kept apart here.

In experiment [1] the test system is A2780R cells (cisplatin-resistant ovarian carcinoma). The experiment is described as follows: MTT in vitro cytotoxicity, A2780R. The settings on record: read-out: IC50 ± SD, A2780R. The format is cell-based, human. Summed up: (§1)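 MTT assay on ATCC human lines cultured per supplier instructions: A2780, A2780R, MCF-7, PC-3, A549, HOS and normal foetal fibroblast MRC-5. Exposure was 24 h for all lines; A2780 was also tested at 48 and 72 h. IC50 came from dose–response curves, given ± SD from triplicate experiments. Selectivity index = IC50(MRC-5)/IC50(A2780).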

The test system of experiment [2] is A549 cells (lung adenocarcinoma). The experiment is described as follows: MTT in vitro cytotoxicity, A549. The experiment is classed as cell-based, human. Conditions: read-out: IC50 ± SD, A549. The method, boiled down:
as §1

Experiment [3] concerns MRC-5 cells (human foetal fibroblasts). The experiment is described as follows: MTT in vitro cytotoxicity, normal MRC-5. The experiment is classed as cell-based. Conditions: for IC50: read-out: IC50 ± SD, MRC-5. The method, boiled down: as §1
Experiment [4] has as its system PC-3 cells (prostate adenocarcinoma). The experiment is described as follows: MTT in vitro cytotoxicity, PC-3. The experiment is classed as cell-based, human. Conditions: read-out: IC50 ± SD, PC-3. Summed up: as §1
In experiment [5] the test system is MCF-7 cells (breast adenocarcinoma). The experiment is described as follows: MTT in vitro cytotoxicity, MCF-7. The format is cell-based, human. Conditions: read-out: IC50 ± SD, MCF-7. Summed up: as §1
Experiment [6] deals with HOS cells (bone osteosarcoma). The experiment in a line: MTT in vitro cytotoxicity, HOS. The format is cell-based, human. The settings on record: read-out: IC50 ± SD, HOS. Summed up: as §1
The test system of experiment [7] is A2780 cells (human ovarian carcinoma). The experiment is described as follows: MTT in vitro cytotoxicity, A2780. The experiment is classed as cell-based. Summed up: as §1
The subject of another experiment is HL60 cells. Conditions: read-out: IC50 on HL60 cells; 48 h of incubation; cited from earlier work.
Another experiment concerns PC3. Conditions: 72 h of incubation; cited from earlier work.
The next experiment concerns 3T3. The settings on record: 72 h of incubation; cited from earlier work.
The next experiment relates to HeLa. Conditions: 72 h of incubation; cited from earlier work.
Where [8] appears, read: read-out: IC50 ± SD, A2780, 72 h, 72 h incubation time, MTT.

In the case of `N.N.[Cl][Pt][Cl]` [Cisplatin], the IC50 in [1] (24 h of incubation, MTT) was 42.7 ± 3.8 µM; in [2] (24 h of incubation, MTT) it was > 50 µM; in experiment [3] (24 h of incubation, MTT, normal cells), 46.1 ± 2.4 µM; in [4] (24 h of incubation, MTT), > 50 µM; in [5] (24 h of incubation, MTT), 37 ± 2.2 µM; in [6] (24 h of incubation, MTT) it was > 50 µM. Also, the IC50 in experiment [7] (read-out: IC50 ± SD, A2780, 48 h, 48 h incubation time, MTT) is 6.5 ± 3.2 µM; in [7] (setting [8]), 3.7 ± 0.2 µM; in experiment [7] (read-out: IC50 ± SD, A2780, 24 h of incubation, MTT) it was 15.2 µM and 15.4 µM. Moreover, the “SI, selectivity index expressed as IC50(MRC-5)/IC50(A2780)” value in [3] (24 h of incubation) is given as 3.0; in experiment [3] (24 h of incubation, listed as cisplatin), “≈ 3”.

Regarding `CC(C)=CCC1=C(O)C(=O)c2ccccc2C1=O` [Lapachol, 2-hydroxy-3-(3-methylbut-2-en-1-yl)naphthalene-1,4-dione], the IC50 in experiment [1] (Homo sapiens, 24 h) is > 50 µM; in [2] (Homo sapiens, A549, 24 h), > 50 µM; in [3] (Homo sapiens, MRC5, 24 h), > 50 µM; with HL60 cells, 25 µM; in experiment [4] (Homo sapiens, PC-3, 24 h), > 50 µM; in experiment [5] (Homo sapiens, MCF7, 24 h) it was > 50 µM. For the same compound, the IC50 was > 50 µM in [6] (Homo sapiens, HOS, 24 h); > 50 µM in [7] (Homo sapiens, A2780, 24 h, read-out: IC50 ± SD, A2780, 24 h of incubation, MTT); 6.4 ± 0.8 µM in experiment [7] (setting [8]). In addition, the “IC50 on PC3” value with PC3 is 20.51 µg/mL (≈ 84.7 µM). In addition, the “IC50 on 3T3” value in the experiment on 3T3 is 6.15 µg/mL (≈ 25.4 µM). Besides, the “IC50 on HeLa” value in the experiment on HeLa is 19.04 µg/mL (≈ 78.6 µM).
